pIC50: −log10 of the molar value. Each block holds one molecule with its values, some of them ahead of it. The source made the active and inactive calls. The calls are words filed in the database; no cut-off is given here.
Legend:
HeLa [1] = experiment: Cytotoxicity against human HeLa cells assessed as cell killing after 24 hrs by MTT assay; type: functional, cell-based
HeLa [2] = experiment: Cytotoxicity against human HeLa cells assessed as cell viability at 10 uM after 24 hrs by MTT assay relative to control; type: functional; conditions: read-out: Activity
HEK293 = experiment: Cytotoxicity against HEK293 cells assessed as reduction in cell viability after 24 hrs by MTT assay; type: cell-based; conditions: Homo sapiens, HEK293, 24 h
[3] = Cytotoxicity against HEK293 cells assessed as cell viability at 5 uM after 24 hrs by MTT assay relative to control; type: cell-based; conditions: human, read-out: Activity
[4] = Drug uptake in mitochondria of human HeLa cells at 150 nM incubated for 20 mins by mito-tracker green dye based laser confocal microscopic analysis; type: ADME; conditions: 0.15 µM
How it was run: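 HeLa cells exposed to compound at 150 nM for 20 min, mitochondria then stained with MitoTracker Green; colocalization by confocal laser scanning microscopy with intensity scatter plots and z-stack maximum projections.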

HeLa [5] = experiment: Induction of mitochondrial damage in human HeLa cells assessed as opening of MPTP by measuring fold increase in fluorescence intensity at 800 nM after 24 hrs by Calcein AM/CoCl2 based confocal microscopic analysis relative to control; conditions: Mitochondria
How it was run: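 HeLa cells treated 24 h, then loaded with Calcein AM plus CoCl2; live cells imaged by confocal microscopy and green fluorescence intensity quantified against untreated control.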

HeLa [6] = experiment: Induction of morphological changes in mitochondria of human HeLa cells assessed as reduction in mitochondrial area at 500 nM after 3 hrs by laser confocal microscopic analysis relative to untreated control
How it was run: (§1)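 Mitochondrial morphology: HeLa cells given 500 nM compound for 3 h, mitochondria visualized by confocal imaging (controls stained with MitoTracker Green); fragmentation scored and average mitochondrial area quantified against control.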

HeLa [7] = experiment: Decrease in Bcl-2 expression in human HeLa cells assessed as fold change in fluorescent intensity at 900 nM after 24 hrs by Alexa fluor 488/DAPI-staining based confocal microscopic analysis relative to untreated control; type: functional
How it was run: (§2)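 Immunofluorescence: HeLa cells treated 24 h, probed with Bcl-2, Bcl-xl or Bax primary antibodies and Alexa Fluor 488 secondary, nuclei counterstained with DAPI; confocal green intensity quantified relative to control.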

HeLa [8] = experiment: Decrease in Bcl-xl expression in human HeLa cells assessed as fold change in fluorescent intensity at 900 nM after 24 hrs by Alexa fluor 488/DAPI-staining based confocal microscopic analysis relative to untreated control; type: functional; how it was run: as §2
HeLa [9] = experiment: Increase in Bax expression in human HeLa cells assessed as fold change in fluorescent intensity at 900 nM after 24 hrs by Alexa fluor 488/DAPI-staining based confocal microscopic analysis relative to untreated control; type: functional; how it was run: as §2
HeLa [10] = experiment: Decrease in Bcl-2 expression in human HeLa cells at 900 nM after 24 hrs by Western blot analysis relative to control; type: functional
How it was run: (§3)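 Western blot of HeLa cellular proteins after 24 h compound treatment; Bcl-2, Bcl-xl and Bax bands quantified relative to control.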

HeLa [11] = experiment: Decrease in Bcl-xl expression in human HeLa cells at 900 nM after 24 hrs by Western blot analysis relative to control; type: functional; how it was run: as §3
HeLa [12] = experiment: Up regulation of Bax expression in human HeLa cells at 900 nM after 24 hrs by Western blot analysis relative to control; type: functional; how it was run: as §3
HeLa [13] = experiment: Induction of ROS generation in human HeLa cells assessed as fold change in fluorescent intensity at 500 to 800 nM after 24 hrs by H2DCF-DA staining-based fluorescence microscopic analysis relative to untreated control; type: functional
How it was run: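 ROS read-out: HeLa cells treated with compound, then incubated with H2DCFDA; green fluorescence imaged by fluorescence/confocal microscopy and intensity quantified versus control.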

HeLa [14] = experiment: Induction of cell cycle arrest in human HeLa cells assessed as apoptotic cells at 900 nM after 24 hrs by RNase/PI-staining based flow cytometric analysis (reference value: 1.25%); type: functional
HeLa [15] = experiment: Induction of cell cycle arrest in human HeLa cells assessed as accumulation of cells at G0/G1 phase at 900 nM after 24 hrs by RNase/PI-staining based flow cytometric analysis (reference value: 47.43%); type: functional
HeLa [16] = experiment: Induction of cell cycle arrest in human HeLa cells assessed as accumulation of cells at S phase at 900 nM after 24 hrs by RNase/PI-staining based flow cytometric analysis (reference value: 13.83%); type: functional
HeLa [17] = experiment: Induction of cell cycle arrest in human HeLa cells assessed as accumulation of cells at G2/M phase at 900 nM after 24 hrs by RNase/PI-staining based flow cytometric analysis (reference value: 33.91%); type: functional
HeLa [18] = experiment: Induction of apoptosis in human HeLa cells assessed as viable cells at 900 nM after 24 hrs by APC-AnnexinV/7-AAD staining based flow cytometric analysis (reference value: 96.4%); type: functional; conditions: read-out: Activity
How it was run: (§4)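 After 24 h treatment, HeLa cells stained with APC-Annexin V (phosphatidylserine) and 7-AAD (nuclear DNA of necrotic cells), then sorted by flow cytometry into viable, early, late apoptotic and necrotic populations.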

HeLa [19] = experiment: Induction of apoptosis in human HeLa cells assessed as early apoptotic cells at 900 nM after 24 hrs by APC-AnnexinV/7-AAD staining based flow cytometric analysis (reference value: 0.2%); type: functional; how it was run: as §4
HeLa [20] = experiment: Induction of apoptosis in human HeLa cells assessed as late apoptotic cells at 900 nM after 24 hrs by APC-AnnexinV/7-AAD staining based flow cytometric analysis (reference value: 2.3%); type: functional; how it was run: as §4
HeLa [21] = experiment: Induction of apoptosis in human HeLa cells assessed as necrotic cells at 900 nM after 24 hrs by APC-AnnexinV/7-AAD staining based flow cytometric analysis (reference value: 1.1%); type: functional; how it was run: as §4
HeLa [22] = experiment: Induction of morphological changes in mitochondria of human HeLa cells assessed as mitochondrial fragmentation at 500 nM after 3 hrs by mito-tracker green dye based laser confocal microscopic analysis; how it was run: as §1
HeLa [23] = experiment: Induction of apoptosis in human HeLa cells assessed as reduction in caspase-3 expression at 900 nM after 24 hrs by Western blot analysis relative to control; type: functional
How it was run: (§5)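 HeLa cells incubated 24 h with compound; whole-cell proteins run on gel electrophoresis and blotted for pro-caspase-3 and pro-caspase-9.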

HeLa [24] = experiment: Induction of apoptosis in human HeLa cells assessed as reduction in caspase-9 expression at 900 nM after 24 hrs by Western blot analysis relative to control; type: functional; how it was run: as §5
HeLa [25] = experiment: Cytotoxicity against human HeLa cells assessed as cell death at 10 uM after 24 hrs by MTT assay; type: functional, cell-based
HeLa [26] = experiment: Cytotoxicity against human HeLa cells assessed as reduction in cell viability after 24 hrs by MTT assay

SMILES: COc1cc(-c2cccs2)[nH]c1/C=C/C1=[N+](C)c2ccccc2C1(C)C
pIC50 (HeLa [1]): 5.35 to 6.04 | inhibition (HeLa [1]): Dose-dependent effect

SMILES: COC1=CC(c2cc3ccccc3[nH]2)=N/C1=C\c1[nH]c(C)cc1C [OBATOCLAX]
viability at 10 µM (HeLa [2]): 70.3%

Drug uptake [4]: Active | fold change (FC) (HeLa [6]): 2.6 | Activity (HeLa [22]): Active
SMILES: COc1ccc2[nH]c(-c3cc(OC)c(/C=C/C4=[N+](C)c5ccccc5C4(C)C)[nH]3)cc2c1.[I-]
pIC50 (HeLa [1]): 6.04 | inhibition (HeLa [1]): Dose-dependent effect | pIC50 (HEK293): 5.58 | viability at 24 h, 5 µM [3]: 25% | fold change (FC) (HeLa [5]): 3.9 | fold change (FC) (HeLa [7]): 5.7 | fold change (FC) (HeLa [8]): 8.4 | fold change (FC) (HeLa [9]): 2.4 | fold change (FC) (HeLa [10]): 9.3 | fold change (FC) (HeLa [11]): 5.6 | fold change (FC) (HeLa [12]): 4.1 | fold change (FC) (HeLa [13]): 22.4 | Activity (HeLa [14]): 3.47% | Activity (HeLa [15]): 63.94% | Activity (HeLa [16]): 13.52% | Activity (HeLa [17]): 15% | viability at 0.9 µM (HeLa [18]): 0.3% | Activity (HeLa [19]): 0% | Activity (HeLa [20]): 98.7% | Activity (HeLa [21]): 1% | fold change (FC) (HeLa [23]): 3.7 | fold change (FC) (HeLa [24]): 2

SMILES: CC(=O)O[C@H]1C(=O)[C@@]2(C)[C@H]([C@H](OC(=O)c3ccccc3)[C@]3(O)C[C@H](OC(=O)[C@H](O)[C@@H](NC(=O)c4ccccc4)c4ccccc4)C(C)=C1C3(C)C)[C@]1(OC(C)=O)CO[C@@H]1C[C@@H]2O [PACLITAXEL]
viability at 10 µM (HeLa [2]): 68.7%

SMILES: COc1cc(-c2ccc3c(c2)OCO3)[nH]c1/C=C/C1=[N+](C)c2ccccc2C1(C)C
pIC50 (HeLa [1]): 5.35 to 6.04 | inhibition (HeLa [1]): Dose-dependent effect

SMILES: CCc1c2c(nc3ccc(O)cc13)-c1cc3c(c(=O)n1C2)COC(=O)[C@]3(O)CC
Activity (HeLa [25]): inactive

Drug uptake [4]: Active | fold change (FC) (HeLa [6]): 3.4 | Activity (HeLa [22]): Active
SMILES: COc1cc(-c2cc3ccccc3[nH]2)[nH]c1/C=C/C1=[N+](C)c2ccccc2C1(C)C.[I-]
pIC50 (HeLa [1]): 6.01 | inhibition (HeLa [1]): Dose-dependent effect | pIC50 (HEK293): 5.59 | viability at 24 h, 5 µM [3]: 24% | fold change (FC) (HeLa [5]): 3.6 | fold change (FC) (HeLa [7]): 8.5 | fold change (FC) (HeLa [8]): 10.1 | fold change (FC) (HeLa [9]): 2.1 | fold change (FC) (HeLa [10]): 6.4 | fold change (FC) (HeLa [11]): 4 | fold change (FC) (HeLa [12]): 3.6 | fold change (FC) (HeLa [13]): 16.1 | Activity (HeLa [14]): 4.68% | Activity (HeLa [15]): 67.96% | Activity (HeLa [16]): 6.42% | Activity (HeLa [17]): 16.79% | viability at 0.9 µM (HeLa [18]): 0.1% | Activity (HeLa [19]): 0% | Activity (HeLa [20]): 99.5% | Activity (HeLa [21]): 0.4% | fold change (FC) (HeLa [23]): 3.5 | fold change (FC) (HeLa [24]): 1.9

SMILES: COc1cc(-c2ccco2)[nH]c1/C=C/C1=[N+](C)c2ccccc2C1(C)C
pIC50 (HeLa [1]): 5.35 to 6.04 | inhibition (HeLa [1]): Dose-dependent effect

SMILES: COc1cc(-c2ccccc2)[nH]c1/C=C/C1=[N+](C)c2ccccc2C1(C)C
pIC50 (HeLa [1]): 5.35 to 6.04 | inhibition (HeLa [1]): Dose-dependent effect

SMILES: COc1ccc(OC)c(-c2cc(OC)c(/C=C/C3=[N+](C)c4ccccc4C3(C)C)[nH]2)c1
pIC50 (HeLa [1]): 5.35 to 6.04 | inhibition (HeLa [1]): Dose-dependent effect

SMILES: COc1cccc2c1C(=O)c1c(O)c3c(c(O)c1C2=O)C[C@@](O)(C(=O)CO)C[C@@H]3O[C@H]1C[C@H](N)[C@H](O)[C@H](C)O1 [DOXORUBICIN]
pIC50 (HeLa [26]): 5.70

SMILES: COc1cc(-c2cc3ccccc3o2)[nH]c1/C=C/C1=[N+](C)c2ccccc2C1(C)C
pIC50 (HeLa [1]): 5.35 to 6.04 | inhibition (HeLa [1]): Dose-dependent effect

SMILES: COc1cc(-c2ccc[nH]2)[nH]c1/C=C/C1=[N+](C)c2ccccc2C1(C)C
pIC50 (HeLa [1]): 5.35 to 6.04 | inhibition (HeLa [1]): Dose-dependent effect

SMILES: COc1ccc(-c2cc(OC)c(/C=C/C3=[N+](C)c4ccccc4C3(C)C)[nH]2)c(OC)c1
pIC50 (HeLa [1]): 5.35 to 6.04 | inhibition (HeLa [1]): Dose-dependent effect

SMILES: COc1cc(-c2cccc(OC)c2OC)[nH]c1/C=C/C1=[N+](C)c2ccccc2C1(C)C
pIC50 (HeLa [1]): 5.35 to 6.04 | inhibition (HeLa [1]): Dose-dependent effect

SMILES: COc1cc(-c2cc3ccccc3s2)[nH]c1/C=C/C1=[N+](C)c2ccccc2C1(C)C
pIC50 (HeLa [1]): 5.35 to 6.04 | inhibition (HeLa [1]): Dose-dependent effect

SMILES: COc1cc(OC)cc(-c2cc(OC)c(/C=C/C3=[N+](C)c4ccccc4C3(C)C)[nH]2)c1
pIC50 (HeLa [1]): 5.35 to 6.04 | inhibition (HeLa [1]): Dose-dependent effect

SMILES: COc1cc(-c2c(OC)cccc2OC)[nH]c1/C=C/C1=[N+](C)c2ccccc2C1(C)C
pIC50 (HeLa [1]): 5.35 to 6.04 | inhibition (HeLa [1]): Dose-dependent effect

SMILES: COc1cc(-c2ccc3ccccc3c2)[nH]c1/C=C/C1=[N+](C)c2ccccc2C1(C)C
pIC50 (HeLa [1]): 5.35 to 6.04 | inhibition (HeLa [1]): Dose-dependent effect

SMILES: COc1ccc(-c2cc(OC)c(/C=C/C3=[N+](C)c4ccccc4C3(C)C)[nH]2)cc1OC
pIC50 (HeLa [1]): 5.35 to 6.04 | inhibition (HeLa [1]): Dose-dependent effect

Reference: ChEMBL document CHEMBL4334538, “Mitochondrial Impairment by Cyanine-Based Small Molecules Induces Apoptosis in Cancer Cells” (ACS Med Chem Lett, 2020)
